# Measured values from different studies.
# Compare with care: the assays were run in different laboratories.
# ADRA2C: Alpha-2C adrenergic receptor (ADRA2C, Homo sapiens, UniProt P18825)
# PDE3A: cGMP-inhibited 3',5'-cyclic phosphodiesterase 3A (PDE3A, Homo sapiens, UniProt Q14432)
Structure (SMILES),target,assay,setting,inhibition [%]
COc1cc(Nc2ncc(F)c(Nc3ccc4c(n3)NC(=O)C(C)(C)O4)n2)cc(OC)c1OC,"Eukaryotic translation initiation factor 2-alpha kinase 1 (EIF2AK1, Homo sapiens, UniProt Q9BQI3)","binding, competition with immobilised ligand",10 µM,38
Cn1cc(-c2cccc(N3CCc4c(sc5c4CC(C)(C)C5)C3=O)c2CO)cc(Nc2ccncn2)c1=O,"Phosphatidylinositol 3-kinase catalytic subunit type 3 (PIK3C3, Homo sapiens, UniProt Q8NEB9)","enzyme activity, inhibitor",1 µM,0
CN(CCN1CCC(OC(=O)Nc2ccccc2-c2ccccc2)CC1)C(=O)c1ccc(CN2CCC(C(N)=O)CC2)cc1,"Nociceptin receptor (OPRL1, Homo sapiens, UniProt P41146)","ligand displacement, radioligand",1 µM,0
C#Cc1n[nH]c2c(-c3cn([C@@H](C)c4ccccn4)c(=O)[nH]c3=O)cc(F)cc12,"Mitogen-activated protein kinase 14 (MAPK14, Homo sapiens, UniProt Q16539)","enzyme activity, inhibitor",0.1 µM,4
O=C(Nc1cccnn1)N1CCN([C@@H]2CCOc3cc(C(F)(F)F)ccc32)CC1,ADRA2C,cell-free assay,20 µM,23
C#Cc1n[nH]c2c(-c3cn([C@@H](C)c4ccccc4)c(=O)[nH]c3=O)cc(F)cc12,"Leucine-rich repeat serine/threonine-protein kinase 2 (LRRK2, Homo sapiens, UniProt Q5S007)","enzyme activity, inhibitor",0.1 µM,3.8
CCOC(=O)c1ccc(OC(=O)CCCCCNC(=N)N)cc1,"Ataxin-3 (ATXN3, Homo sapiens, UniProt P54252)","enzyme activity, inhibitor",10 µM,3
Clc1ccc2c(C3CCN(CCc4c[nH]c5ccccc45)CC3)c[nH]c2c1,PDE3A,"enzyme activity, inhibitor",10 µM,-1
COCc1c(-c2cc3cc(C)cc(OC)c3s2)c2c(N)ncnn2c1CN1CCNC(=O)C1,ADRA2C,"ligand displacement, radioligand",10 µM,31
c1ccc(C(NCCNC(c2ccccc2)c2ccccc2)c2ccccc2)cc1,"Apelin receptor (APLNR, Homo sapiens, UniProt P35414)",cell-free assay,10 µM,46
CCN(CC)CCCC[C@H](NC(=O)[C@H](CC(C)C)NC(=O)[C@H](C)NC(=O)[C@H](Cc1ccccc1)NC(=O)c1ccc(C(C)(C)C)cc1)C(=O)N[C@@H](CO)C(=O)OC,"5-hydroxytryptamine receptor 1A (HTR1A, Homo sapiens, UniProt P08908)","ligand displacement, radioligand",10 µM,19
C[C@H](C(=O)N[C@H]1COc2ccccc2[C@@H]1S(C)(=O)=O)c1ccc(F)cc1,PDE3A,"cell-free assay, inhibitor",10 µM,-9
Cn1cc(-c2cc(F)cc(N3CCn4c(cc5c4CCCC5)C3=O)c2CO)cc(Nc2ccc(N3CCN(C4COC4)CC3)cn2)c1=O,"Serine/threonine-protein kinase PAK 3 (PAK3, Homo sapiens, UniProt O75914)","enzyme activity, inhibitor",0.1 µM,16
